The subject of data set [1] is Human immunodeficiency virus 1. The experiment in a line: Antiviral activity against Human immunodeficiency virus 1 NL 4.3 harboring reverse transcriptase K103N mutant pseudotyped with VSV-G envelope co-transfected with luciferase gene infected in 293T cells assessed as inhibition of HIV1 replication administered 15 mins prior to infection measured after 48 hrs post infection by luciferase assay. In kind it is functional, organism-based. As to conditions: Human immunodeficiency virus 1, NL 4.3, HEK-293T. The essentials:
(§1)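 VSV-G plasmid co-transfected with env-deficient pNL4-3.luc.R-E vector (wild-type, RT-K103N or RT-Y181C) into 293T cells by modified Ca3(PO4)2 method; medium changed 16 h post-transfection; virion supernatant harvested 48 h, 0.45 μm filtered, p24 ELISA-quantified and diluted to 0.2 ng p24/mL. Target 293T cells plated 6 × 10^4/well a day before; compounds in DMSO added 15 min before infection; luciferase in lysates read 48 h post-infection; EFV positive control.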

The test system of data set [2] is Human immunodeficiency virus 1. The experiment in a line: Antiviral activity against Human immunodeficiency virus 1 NL 4.3 harboring reverse transcriptase Y181C mutant pseudotyped with VSV-G envelope co-transfected with luciferase gene infected in 293T cells assessed as inhibition of HIV1 replication administered 15 mins prior to infection measured after 48 hrs post infection by luciferase assay. In kind it is functional, organism-based. The note with it: Human immunodeficiency virus 1, NL 4.3, HEK-293T. The method, boiled down: as §1

The nature of data set [3]: Cytotoxicity against human C8166 cells by MTT assay. In kind it is cell-based. The essentials: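 MTT assay on C8166 cells yielding CC50.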
(Tetrazolium assays rely on reduction of a dye to a coloured formazan, in cell work by metabolically active cells.)

Data set [4] concerns Human immunodeficiency virus 1. The experiment in a line: Antiviral activity against Human immunodeficiency virus 1 assessed as inhibition of virus-induced cytopathic effects by cell based assay. The class given is functional, organism-based. The essentials:
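HIV-1 cytopathic-effect inhibition assay yielding EC50; AZT positive control.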
In general terms: Cytopathic effects are the visible damage that an infection or toxin causes in cultured cells.

For data set [5], the system named is Human immunodeficiency virus 1. The experiment in a line: Antiviral activity against wild type Human immunodeficiency virus 1 NL 4.3 pseudotyped with VSV-G envelope co-transfected with luciferase gene infected in human 293T cells assessed as inhibition of HIV1 replication administered 15 mins prior to infection measured after 48 hrs post infection by luciferase assay. In kind it is functional, organism-based. As to conditions: Human immunodeficiency virus 1, NL 4.3, HEK-293T. The essentials: as §1

The nature of data set [6]: Therapeutic index, ratio of CC50 for against human C8166 cells to EC50 for HIV-1. In kind it is cell-based. As to conditions: read-out: Ratio CC50/EC50.

By EC50 is commonly meant the concentration needed to bring the measured effect to its halfway point. Take `O=C1Nc2ccc(Cl)cc2[C@@](C#CC2CC2)(C(F)(F)F)O1` [EFAVIRENZ]: the half-maximal effective concentration (EC50) in data set [1] worked out at 0.024 µM; in data set [2], 0.002 µM.
Broadly, the CC50 is the concentration that lowers cell viability or growth by half. Higher therefore signals lower toxicity to the cells. As to `COC(=O)/C(C)=C1\C(=O)[C@H](O)[C@]2(C)C3=C(C[C@@H]4[C@]5(OC(=O)C6=C5C[C@H]5[C@](O)(COC(=O)/C(C)=C/COC(=O)CCC(=O)OC6)[C@H]6C[C@H]6[C@]45C)[C@H]31)[C@H]1C[C@H]12` [SHIZUKAOL B], in data set [3], the CC50 amounted to 0.02 µM. In addition, the EC50 is 0.47 µM in data set [1], 0.0014 µM in data set [4], 0.5 µM in data set [2] and 0.22 µM in data set [5]. Further, the selectivity ratio in data set [6] came out at 14.4.
Turning to `C/C=C(\C)C(=O)OCC1=C2C[C@H]3[C@H](O)[C@H]4C[C@H]4[C@]3(C)[C@@H]3C[C@@]4(O)C5=C(/C(=C(/C)C(=O)OC)C(=O)[C@H](O)[C@@]5(C)[C@@H]5C[C@@H]54)[C@]23OC1=O` [SHIZUKAOL C], in data set [3], the half-maximal cytotoxic concentration (CC50) was found to be 0.089 µM. Moreover, the EC50 in data set [1] worked out at 1.36 µM; in data set [4], 0.016 µM; in data set [2], 1 µM; in data set [5], 0.98 µM. Moreover, the selectivity ratio in data set [6] was 5.56.
Consider `COC(=O)/C(C)=C1\C(=O)[C@H](O)[C@]2(C)C3=C(C[C@@H]4[C@]5(OC(=O)C6=C5C[C@H]5[C@](O)(COC(=O)/C=C(\C)COC(=O)CCC(=O)OC6)[C@H]6C[C@H]6[C@]45C)[C@H]31)[C@H]1C[C@H]12` [SHIZUKAOL F], for which the CC50 in data set [3] worked out at 0.047 µM. For the same compound, the EC50 is 3.39 µM in data set [1], 0.0043 µM in data set [4], 4.05 µM in data set [2] and 0.11 µM in data set [5]. In data set [6], the selectivity ratio came to 10.9.
Consider `COC(=O)/C(C)=C1\C(=O)[C@H](O)[C@]2(C)C3=C(C[C@@H]4[C@]5(OC(=O)C6=C5C[C@H]5[C@](O)(COC(=O)/C=C(\C)COC(=O)[C@@H](O)CC(=O)OC6)[C@H]6C[C@H]6[C@]45C)[C@H]31)[C@H]1C[C@H]12` [SHIZUKAOL H], for which the CC50 in data set [3] was 0.022 µM. For the same compound, the EC50 in data set [1] is 2.35 µM; in data set [4] it was 0.0033 µM; in data set [2] it was 0.86 µM; in data set [5] it was 0.83 µM. In addition, the selectivity ratio in data set [6] came out at 6.67.
As to `Cc1cn([C@H]2C[C@H](N=[N+]=[N-])[C@@H](CO)O2)c(=O)[nH]c1=O` [ZIDOVUDINE], the selectivity ratio in data set [6] amounted to 1.02e+06.

The values are drawn from ChEMBL document CHEMBL1811839, “Lindenane disesquiterpenoids with anti-HIV-1 activity from Chloranthus japonicus” (J Nat Prod, 2011).
